Published values from different studies.
Each line is one published result; the experiments were not run side by side.
Target: Inhibitor of nuclear factor kappa-B kinase subunit beta (IKBKB, Homo sapiens, UniProt O14920)
Sequence (O14920 1-756, as in one of the studies): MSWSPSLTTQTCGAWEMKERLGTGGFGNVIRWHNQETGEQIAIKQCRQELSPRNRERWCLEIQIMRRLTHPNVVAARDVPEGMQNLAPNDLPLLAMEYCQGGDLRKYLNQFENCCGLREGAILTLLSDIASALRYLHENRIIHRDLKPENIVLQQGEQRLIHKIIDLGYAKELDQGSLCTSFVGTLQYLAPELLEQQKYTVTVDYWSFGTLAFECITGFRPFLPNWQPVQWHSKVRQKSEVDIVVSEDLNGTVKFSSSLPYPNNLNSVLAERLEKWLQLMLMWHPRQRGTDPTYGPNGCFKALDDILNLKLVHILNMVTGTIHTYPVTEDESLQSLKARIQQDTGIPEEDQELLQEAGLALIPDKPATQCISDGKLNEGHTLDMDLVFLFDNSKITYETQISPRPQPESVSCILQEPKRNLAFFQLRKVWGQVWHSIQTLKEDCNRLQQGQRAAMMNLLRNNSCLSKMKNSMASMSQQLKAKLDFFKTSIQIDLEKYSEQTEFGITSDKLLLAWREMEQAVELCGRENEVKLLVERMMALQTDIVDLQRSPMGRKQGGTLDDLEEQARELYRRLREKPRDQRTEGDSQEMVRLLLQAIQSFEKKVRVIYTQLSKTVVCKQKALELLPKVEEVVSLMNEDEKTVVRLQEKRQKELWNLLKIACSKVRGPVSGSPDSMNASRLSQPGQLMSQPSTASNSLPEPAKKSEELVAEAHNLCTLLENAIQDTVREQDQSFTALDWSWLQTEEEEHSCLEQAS

Structure (SMILES)	test	setting	remaining binding [%]
CNC(=O)Nc1ccc2c(c1)CC[C@@]21OC(=O)N(CC(=O)N(Cc2ccc(F)cc2)[C@@H](C)C(F)(F)F)C1=O	cell-free assay, competition with immobilised ligand	1 µM	83
O=C(c1ccc(Nc2ncc(Cl)c(-c3ccc(Cl)s3)n2)cc1)N1CCC(N2CCCC2)CC1	binding, competition with immobilised ligand	1 µM	0.6
CCCOc1ccc([C@@H]2[C@@H](C(=O)O)[C@H](c3ccc4c(c3)OCO4)CN2CC(=O)Nc2c(CC)cccc2CC)cc1	cell-free assay, competition with immobilised ligand	1 µM	94
F[C@@H]1CCN(c2nccc(-c3cnn4ncccc34)n2)C1	binding, competition with immobilised ligand	1 µM	100
N#Cc1ccccc1CSc1nnc2c(n1)[nH]c1ccccc12	binding, competition with immobilised ligand	10 µM	100
COc1ncc2cc3ccccc3nc2c1C#N	cell-free assay, competition with immobilised ligand	5 µM	96
FC(F)(F)Oc1cccc(-c2cnc3ccc(-c4ccncc4)nn23)c1	cell-free assay, competition with immobilised ligand	5 µM	56
CCN1CCN(Cc2ccc(C(=O)Nc3ccc(C)c(Oc4ccc5c(c4)CC(=O)N5)c3)cc2C(F)(F)F)CC1	binding, competition with immobilised ligand	1 µM	100
CNCc1ccccc1-c1csc([C@H](C)Nc2nc(C)nc3cc(OC)c(OC)cc23)c1	cell-free assay, competition with immobilised ligand	1 µM	83
O=C(c1ccc(Nc2nccc(-c3cc4ccccc4s3)n2)cc1)N1CCC(N2CCCC2)CC1	binding, competition with immobilised ligand	1 µM	0.1
COc1ccnn2ncc(-c3ccnc(N(C)C)n3)c12	binding, competition with immobilised ligand	1 µM	98
CSc1cccnc1N1CCN(Cc2nc3ccccc3[nH]2)CC1	cell-free assay, competition with immobilised ligand	1 µM	86
C[C@@H]1CCN(c2nccc(-c3cnn4ncccc34)n2)C1	binding, competition with immobilised ligand	1 µM	77
CN(C)CC#Cc1ccc(OCCCc2sc(N3CCc4cccc(C(=O)Nc5nc6ccccc6s5)c4C3)nc2C(=O)O)c(F)c1	cell-free assay, competition with immobilised ligand	1 µM	72
O=C(NCC1CCOCC1)c1n[nH]cc1NC(=O)c1c(F)cccc1F	binding, competition with immobilised ligand	1 µM	92
CN(c1nccc(-c2cnn3ncccc23)n1)C1CC1	binding	1 µM	100
C[C@@H](c1ccc(-n2cnc3c(N)ncnc32)cc1)N1CCc2nn(C)c(Cc3ccccc3)c2C1=O	binding, competition with immobilised ligand	0.1 µM	68
O=C(NCCCN1CCOCC1)c1ccc(Nc2ncc(Cl)c(-c3ccc(Cl)s3)n2)cc1	binding, competition with immobilised ligand	1 µM	23
C=CC(=O)N1CCC(C(=O)NCC(=O)N2CCN(c3nc(-c4cnc(N)nc4C(F)F)nc(N4CCOCC4)n3)CC2)CC1	binding, competition with immobilised ligand	1 µM	73
COc1cnc(Nc2cccc(S(N)(=O)=O)c2)nc1N1CCN(c2ccccc2)CC1	binding, competition with immobilised ligand	1 µM	94
Cc1cnn2ncc(-c3ccnc(N(C)C)n3)c2c1	binding, competition with immobilised ligand	1 µM	53
C[C@@H]1CN(c2ccc3ncc(-c4ccc5[nH]nc(C6CC6)c5c4)n3n2)C[C@H](C)O1	binding, competition with immobilised ligand	50 nM	88
N[C@@H]1CCN(c2nccc(-c3cnn4ncccc34)n2)C1	binding, competition with immobilised ligand	1 µM	100
CN(C)c1ncnc(-c2ccc3nc(Nc4cc(CN5CCN(C(=O)CC(F)(F)F)CC5)ccn4)[nH]c3c2)c1Cl	cell-free assay, competition with immobilised ligand	1 µM	80
c1cnn2ncc(-c3ccnc(N4CCC45COC5)n3)c2c1	binding, competition with immobilised ligand	1 µM	40
CN1CCN(c2cnc3c(C4CCN(C(=O)c5ccc(OC(F)(F)F)cc5N)CC4)ncnc3c2)CC1	cell-free assay, competition with immobilised ligand	1 µM	100
